Data from paper PMC10725268 (CPT: Pharmacometrics & Systems Pharmacology, 2023).
Where a SMILES comes first, the peptide text is derived from it. Bridges are numbered along the chain shown (N, C = ends). [ ]: non-standard residue; d: D form. The star is where a group is joined. Heptanoyl(6-Me) = CC(C)CCCCC(=O)*; X1 = CC[C@H](C)CCCCC(=O)*; Dab = NCC[C@H](N)C(=O)O

Experiments:
patients receiving PMB = conditions: cited from earlier work
[1] = Steady-state plasma concentrations of PMB; type: in vivo; conditions: human, iv
How it was run: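 Blood drawn after ≥48 h of dosing; peak taken immediately after infusion end. Samples centrifuged 885 g, 10 min; supernatant stored −80°C. PMB1 and PMB2 measured by UPLC-MS/MS on a C18 column (2.6 μm, 3.0 × 50 mm), 40°C, 0.3 ml/min. Gradient: 0.1% formic acid in water versus acetonitrile. Total PMB is the sum of PMB1 and PMB2.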

critically ill patients [2] = assay: Clinical outcome during intravenous PMB treatment; type: in vivo, human
How it was run: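 Single-centre ICU cohort, August 2020–July 2022: adults on intravenous PMB for ≥2 days with MDR Gram-negative infection. Excluded: baseline creatinine >1.5 mg/dl, prior renal replacement, or a changed maintenance dose. Prognosis and adverse events were taken from hospital records. AKI and non-AKI groups were compared by chi-square or Fisher's exact test.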

critically ill patients [3] = type: in vivo, human
How it was run: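 Intravenous dosing: 2.5 mg/kg loading dose (not all patients), then 2.5–3 mg/kg/day in two divided doses. After ≥48 h, mid-interval plasma concentration was sampled 6 h post-dose. Variables with p < 0.05 in univariate logistic regression entered forward-stepwise multivariate regression, with fit checked by Hosmer–Lemeshow. ROC cutoff was taken at the maximum Youden index. AKI probability came from a logistic equation on C1/2t.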

[4] = Estimation of PMB AUC0-24 from timed steady-state plasma concentrations; type: in vivo, human; conditions: mean ± SD; for AUC(0-t): human, iv, AUC0–24, trapezoidal area
critically ill patients [5] = assay: PMB-induced acute kidney injury; type: in vivo, human
How it was run: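 ICU adults (>18 years) with MDR Gram-negative infection, given intravenous PMB (sulfate) for ≥2 days with plasma monitoring. Excluded: baseline serum creatinine >1.5 mg/dl or prior renal replacement. AKI (KDIGO) was a serum creatinine rise ≥0.3 mg/dl within 48 h, >1.5-fold within 7 days, or urine output <0.5 ml/kg/h for >6 h.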

[6] = one-compartment model, AKI (n = 30)
[7] = one-compartment model, Non-AKI (n = 25)
[8] = one-compartment model, Overall (n = 55)

CC[C@H](C)CCCCC(=O)N[C@@H](CCN)C(=O)N[C@H](C(=O)N[C@@H](CCN)C(=O)N[C@H]1CCNC(=O)[C@H]([C@@H](C)O)NC(=O)[C@H](CCN)NC(=O)[C@H](CCN)NC(=O)[C@H](CC(C)C)NC(=O)[C@@H](Cc2ccccc2)NC(=O)[C@H](CCN)NC1=O)[C@@H](C)O [PMB1, polymyxin B1] (X1-[Dab]T[Dab][Dab][Dab][dF]L[Dab][Dab]T; lactam 4-C)
peak concentration above which the probability of AKI would be >50% (patients receiving PMB; ref 17 (Deng et al.)): > 5.23 µg/mL

CC(C)CCCCC(=O)N[C@@H](CCN)C(=O)N[C@H](C(=O)N[C@@H](CCN)C(=O)N[C@H]1CCNC(=O)[C@H]([C@@H](C)O)NC(=O)[C@H](CCN)NC(=O)[C@H](CCN)NC(=O)[C@H](CC(C)C)NC(=O)[C@@H](Cc2ccccc2)NC(=O)[C@H](CCN)NC1=O)[C@@H](C)O [PMB2, polymyxin B2] ({Heptanoyl(6-Me)}-[Dab]T[Dab][Dab][Dab][dF]L[Dab][Dab]T; lactam 4-C)
Cmax [1]: 1000 ng/mL

CC[C@H](C)CCCCC(=O)N[C@@H](CCN)C(=O)N[C@H](C(=O)N[C@@H](CCN)C(=O)N[C@H]1CCNC(=O)[C@H]([C@@H](C)O)NC(=O)[C@H](CCN)NC(=O)[C@H](CCN)NC(=O)[C@H](CC(C)C)NC(=O)[C@@H](Cc2ccccc2)NC(=O)[C@H](CCN)NC1=O)[C@@H](C)O [PMB, polymyxin B] (X1-[Dab]T[Dab][Dab][Dab][dF]L[Dab][Dab]T; lactam 4-C)
30-day mortality rate (critically ill patients [2]; AKI group): 46.7% | 30-day mortality rate (critically ill patients [2]; non-AKI group): 20% | trough concentration limit suggested to reduce the risk of AKI (patients receiving PMB; ref 16 (Han et al.)): < 3.13 mg/L | nephrotoxicity compared with colistin (patients receiving PMB; systematic review and meta-analysis): lower nephrotoxicity than colistin | optimal cutoff value of C1/2t for predicting PMB-induced AKI (critically ill patients [3]; ROC curve, Youden index, p = 0.002, 66.7% sensitivity, 72% specificity): 3.47 µg/mL | C1/2t at which the probability of AKI was >50% (critically ill patients [3]; univariate logistic regression, Equation 5): ≥ 3.24 mg/L | AUC(0-t) ([4]; based on Cmin(B) and Cmax(B), AKI (n = 30)): 128 ± 36.2 µg·h/mL | AUC(0-t) ([4]; based on Cmin(B) and Cmax(B), Non-AKI (n = 25)): 102 ± 30.9 µg·h/mL | AUC(0-t) ([4]; based on Cmin(B) and Cmax(B), Overall (n = 55)): 116 ± 36 µg·h/mL | AUC(0-t) ([4]; based on Cmin(B), C1/2t(B), and Cmax(B), AKI (n = 30)): 110 ± 31.3 µg·h/mL | AUC(0-t) ([4]; based on Cmin(B), C1/2t(B), and Cmax(B), Non-AKI (n = 25)): 85.4 ± 24.4 µg·h/mL | AUC(0-t) ([4]; based on Cmin(B), C1/2t(B), and Cmax(B), Overall (n = 55)): 99.1 ± 30.8 µg·h/mL | AUC0–24, first-order pharmacokinetic equation, based on C1/2t(B) and Cmax(B) (AUC1/2t,max) [4, 6]: 103.7 ± 31.2 µg·h/mL | AUC0–24, first-order pharmacokinetic equation, based on Cmin(B) and C1/2t(B) [4, 6]: 100.7 ± 34.8 µg·h/mL | AUC0–24, first-order pharmacokinetic equation, based on Cmin(B) and Cmax(B) [4, 6]: 115.7 ± 35.1 µg·h/mL | AUC0–24, first-order pharmacokinetic equation, based on Cmin(B) and C1/2t(B) [4, 7]: 72.8 ± 21.2 µg·h/mL | AUC0–24, first-order pharmacokinetic equation, based on Cmin(B) and Cmax(B) [4, 7]: 90.2 ± 28.4 µg·h/mL | AUC0–24, first-order pharmacokinetic equation, based on Cmin(B) and C1/2t(B) [4, 8]: 88.1 ± 32.3 µg·h/mL | AUC0–24, first-order pharmacokinetic equation, based on Cmin(B) and Cmax(B) [4, 8]: 104.1 ± 34.4 µg·h/mL | overall AKI incidence (critically ill patients [5]; 30 of 55 patients on intravenous PMB, KDIGO definition): 54.5% | patients who developed AKI on Day 3 (critically ill patients [5]; after PMB administration): 13.3% | patients who developed AKI within 7 days (critically ill patients [5]; share of the AKI group (n = 30)): 46.7%
